The source of these data is ChEMBL document CHEMBL1148390, “Structural analysis and optimization of NK(1) receptor antagonists through modulation of atropisomer interconversion properties” (J Med Chem, 2004).

The target of series [1] is T1, Substance-K receptor (Oryctolagus cuniculus) (UniProt P79218).
T1 sequence (whole entry): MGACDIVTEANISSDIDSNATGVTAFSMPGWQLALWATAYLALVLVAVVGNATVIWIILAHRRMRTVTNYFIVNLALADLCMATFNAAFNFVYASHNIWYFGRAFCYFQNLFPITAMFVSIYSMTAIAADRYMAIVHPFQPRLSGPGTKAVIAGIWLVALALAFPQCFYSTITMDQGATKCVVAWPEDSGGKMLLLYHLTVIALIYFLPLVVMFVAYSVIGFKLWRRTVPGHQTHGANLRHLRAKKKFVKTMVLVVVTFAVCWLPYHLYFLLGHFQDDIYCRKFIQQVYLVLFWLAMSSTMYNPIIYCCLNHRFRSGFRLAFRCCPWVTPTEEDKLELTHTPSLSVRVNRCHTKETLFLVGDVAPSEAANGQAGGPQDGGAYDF
The series can be described thus: In vitro binding affinity towards Tachykinin receptor 2 using rabbit pulmonary artery tissues. A digest of the protocol:
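Functional antagonism in isolated rabbit pulmonary artery (n = 2–6), reported as pKB. NK1 tested against agonist ASMSP with antagonist at 1 nM, or at 100 nM where antagonism was not purely competitive; NK2 tested against agonist BANK with antagonist at 1 μM. Where antagonism was not purely competitive, activity was taken as percent inhibition = 100 – maximum relaxation as % of control.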

The next series has as its system Gerbillinae. The series can be described thus: Percent inhibitory activity against ASMSP induced foot tapping response in gerbils after oral dose of 5 uM/kg. The series is classed as functional. A digest of the protocol: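 Gerbils given antagonist orally at 5 μmol/kg 6 h before central (CNS) administration of ASMSP (100 pmol). Foot-tapping response compared with vehicle-only control animals; result expressed as percent inhibition.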

The target in another series is Substance-P receptor (Homo sapiens, UniProt P25103). The series can be described thus: In vitro binding affinity towards human Tachykinin receptor 1 was determined by using [3H]SP as a radioligand. A digest of the protocol: (§1)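 Human tachykinin receptors stably expressed in mouse erythroleukemia (MEL) cells; NK3 construct differs from genomic sequence at AA439 (Cys vs Phe). Radioligand displacement: [3H]SP for NK1, [125I]NKA for NK2, [125I]MePheNKB for NK3; n ≥ 2 determinations.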
Chain of Substance-P receptor (P25103 whole entry): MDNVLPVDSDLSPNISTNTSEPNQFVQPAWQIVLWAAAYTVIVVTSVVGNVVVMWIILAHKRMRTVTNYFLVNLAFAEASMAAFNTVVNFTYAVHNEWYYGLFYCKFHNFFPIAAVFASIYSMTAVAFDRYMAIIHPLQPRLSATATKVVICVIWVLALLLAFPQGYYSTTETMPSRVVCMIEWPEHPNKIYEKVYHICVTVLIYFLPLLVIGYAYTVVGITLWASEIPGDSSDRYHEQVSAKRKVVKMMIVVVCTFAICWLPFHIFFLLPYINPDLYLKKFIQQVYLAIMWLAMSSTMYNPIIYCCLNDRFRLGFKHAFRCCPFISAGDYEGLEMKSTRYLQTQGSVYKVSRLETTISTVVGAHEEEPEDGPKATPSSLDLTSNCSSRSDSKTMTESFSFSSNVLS

The next series has as its target T2, Substance-K receptor (Homo sapiens, UniProt P21452).
T2 sequence (P21452 whole entry): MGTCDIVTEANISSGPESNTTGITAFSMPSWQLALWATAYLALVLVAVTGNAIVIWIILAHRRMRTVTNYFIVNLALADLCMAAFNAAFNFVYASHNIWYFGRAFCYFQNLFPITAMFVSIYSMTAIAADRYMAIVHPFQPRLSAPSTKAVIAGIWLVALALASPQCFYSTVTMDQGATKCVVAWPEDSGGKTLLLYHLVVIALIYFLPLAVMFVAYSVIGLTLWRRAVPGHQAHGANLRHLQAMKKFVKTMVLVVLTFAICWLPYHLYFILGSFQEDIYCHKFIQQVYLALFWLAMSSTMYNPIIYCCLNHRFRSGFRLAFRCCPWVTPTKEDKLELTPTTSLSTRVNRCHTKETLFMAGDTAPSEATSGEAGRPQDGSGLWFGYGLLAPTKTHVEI
The series can be described thus: In vitro binding affinity towards human Tachykinin receptor 2 was determined by using [125I]NKA as a radioligand. In short, it runs like this: as §1

In series [2] the test system is Substance-P receptor (Oryctolagus cuniculus). The series can be described thus: In vitro binding affinity towards Tachykinin receptor 1 was determined using rabbit pulmonary artery tissues.
The nature of series [3]: Time for maximum plasma concentration was measured in dogs after an oral dose of 10 uM/kg. The series is classed as ADME, organism-based, Canis lupus familiaris. The following applies: dog. In short, it runs like this:
(§2)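 Dogs (n = 3) dosed orally at 10–100 μmol/kg as a solution in 75% polyethylene glycol 400 in normal saline; iv bolus comparison at 1–10 μmol/kg. Blood taken via surgically implanted cannula or by venipuncture over 24 h; plasma analysed for unchanged compound by LC–MS.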

The next series has as its target T3, Neuromedin-K receptor (Homo sapiens, UniProt P29371).
T3 sequence (P29371 whole entry): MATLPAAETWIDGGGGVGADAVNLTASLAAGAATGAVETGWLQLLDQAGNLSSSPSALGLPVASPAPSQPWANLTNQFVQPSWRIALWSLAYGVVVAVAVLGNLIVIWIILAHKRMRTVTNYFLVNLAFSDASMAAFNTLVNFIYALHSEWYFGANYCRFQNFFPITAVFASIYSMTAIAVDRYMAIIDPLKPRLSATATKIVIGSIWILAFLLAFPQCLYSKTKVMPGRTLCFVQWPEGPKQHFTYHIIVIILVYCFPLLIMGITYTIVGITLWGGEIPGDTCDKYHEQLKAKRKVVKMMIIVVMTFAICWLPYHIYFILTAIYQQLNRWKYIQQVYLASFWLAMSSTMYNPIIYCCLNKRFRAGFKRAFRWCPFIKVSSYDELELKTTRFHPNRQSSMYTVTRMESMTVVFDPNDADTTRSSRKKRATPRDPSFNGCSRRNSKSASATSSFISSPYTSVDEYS
The series can be described thus: In vitro binding affinity towards human Tachykinin receptor 3 was determined by using [125I]MePhe-NKB as a radioligand. In short, it runs like this: as §1

The nature of series [4]: Half-life was measured in dogs after an oral dose of 10 uM/kg. The series is classed as ADME, organism-based, Canis lupus familiaris. The note with it: dog, in vivo. In short, it runs like this: as §2
Series [5] can be described thus: Bioavailability was measured in dogs after an oral dose of 10 uM/kg. The following applies: dog, in vivo, read-out: Bioavailabiility. The series is classed as ADME, organism-based, Canis lupus familiaris. In short, it runs like this: as §2
A short description of series [6]: Area under plasma concentration time curve was measured in dogs after an oral dose of 10 uM/kg. The format is ADME, organism-based, Canis lupus familiaris. The note with it: dog. A digest of the protocol:
as §2

Series [7] in a line: Maximum plasma concentration was measured in dogs after an oral dose of 10 umol/kg. Also on record: dose 10 umol/kg, route oral. The format is ADME, organism-based, Canis lupus familiaris. The note with it: dog. A digest of the protocol:
as §2

Molecules are shown by their SMILES.

What is called pKB is −log10 of the KB, conventionally taken in molar units. The low end stands for a large KB, the high end for a small KB. The term Inhibition denotes the drop in the measured response relative to a control, in per cent. What is called Ki is the dissociation constant of the complex between target and ligand, obtained from inhibition or displacement. In general, Tmax refers to the time from dosing to the highest level. As usually defined, the half-life is how long it takes for the measured level to halve. In general, AUC refers to the area under the concentration-time curve, a measure of exposure. One may read the Cmax as the highest concentration seen after dosing.

`CCc1c(C#N)cc2ccccc2c1C(=O)N(C)C[C@@H](CCN1CCC(c2ccccc2[S@+](C)[O-])CC1)c1ccc(Cl)c(Cl)c1` (stereo in doubt; 3) [listing 1 of 2 here]: the negative-log KB (pKB) in series [1] was found to be 7.31.

For the compound `CCc1c(C#N)cc2ccccc2c1C(=O)N(C)C[C@@H](CCN1CCC(c2ccccc2[S@+](C)[O-])CC1)c1ccc(Cl)c(Cl)c1` (stereo in doubt; form 3) [listing 1 of 2 here], in the series on Gerbillinae, the Inhibition was found to be 0.3%. Further, the figures for the inhibitory constant (Ki) on Substance-P receptor and at Substance-K receptor were 2.94 nM and 22 nM, respectively.

Take `CN(C[C@@H](CCN1CCC(c2ccccc2[S@+](C)[O-])CC1)c1ccc(Cl)c(Cl)c1)C(=O)c1c(-c2ccccc2)c(C#N)cc2ccccc12`: the negative logarithm of the KB (pKB) is 7.27 in [1] and 7.39 in [2].

Take `CCCc1c(C#N)cc2ccccc2c1C(=O)N(C)C[C@@H](CCN1CCC(c2ccccc2[S@+](C)[O-])CC1)c1ccc(Cl)c(Cl)c1`: the results for the pKB in series [1] and in series [2] were 6.72 and 7.8, respectively.

As for `CCc1c(C#N)cc2ccccc2c1C(=O)N(C)C[C@@H](CCN1CCC(c2ccccc2[S@+](C)[O-])CC1)c1ccc(Cl)c(Cl)c1` (stereo in doubt; 3) [listing 2 of 2 here], the Tmax in [3] stood at 4 h. For the same compound, the Inhibition with Gerbillinae is listed as 33%. The Ki at Neuromedin-K receptor is 97 nM; at Substance-P receptor it was 1.24 nM; on Substance-K receptor, 37 nM. The half-life in [4] was 5.9 h. Besides, in [5], the bioavailability was found to be 37.3%. For the same compound, in series [6], the exposure (AUC) came out at 6130 ng·h/mL. In [7], this compound came in with a peak concentration (Cmax) of 662 ng/mL.

Regarding `CCc1c(C#N)cc2ccccc2c1C(=O)N(C)C[C@@H](CCN1CCC(c2ccccc2[S@+](C)[O-])CC1)c1ccc(Cl)c(Cl)c1` (stereo in doubt; form 2) [listing 1 of 2 here], in the series on Gerbillinae, the Inhibition is 91%. Besides, the values for the inhibitory constant (Ki) on Substance-P receptor and at Substance-K receptor were 6.94 nM and 33 nM, respectively.

For `CCc1c(C#N)cc2ccccc2c1C(=O)N(C)C[C@@H](CCN1CCC(c2ccccc2[S@+](C)[O-])CC1)c1ccc(Cl)c(Cl)c1` (stereo in doubt; form 3) [listing 2 of 2 here], in series [1], the pKB is 6.83.

In the case of `Cc1c(C#N)cc2ccccc2c1C(=O)N(C)C[C@@H](CCN1CCC(c2ccccc2[S@+](C)[O-])CC1)c1ccc(Cl)c(Cl)c1`, the pKB in series [1] was 7.1; in series [2] it was 9.06.

Consider `CCc1c(C#N)cc2ccccc2c1C(=O)N(C)C[C@@H](CCN1CCC(c2ccccc2[S@+](C)[O-])CC1)c1ccc(Cl)c(Cl)c1` (stereo in doubt; form 4), for which the Inhibition in the series on Gerbillinae was determined as 13%. Also, the figures for the Ki on Substance-P receptor and at Substance-K receptor were 0.4 nM and 35 nM, respectively.

In the case of `CC(C)Cc1c(C#N)cc2ccccc2c1C(=O)N(C)C[C@@H](CCN1CCC(c2ccccc2[S@+](C)[O-])CC1)c1ccc(Cl)c(Cl)c1`, the negative logarithm of the KB (pKB) in series [1] was 6.35; in series [2] it was 7.23.

For `CCc1c(C#N)cc2ccccc2c1C(=O)N(C)C[C@@H](CCN1CCC(c2ccccc2[S@+](C)[O-])CC1)c1ccc(Cl)c(Cl)c1` (stereo in doubt; form 2) [listing 2 of 2 here], the pKB in series [1] was 6.25.

`CCc1c(C#N)cc2ccccc2c1C(=O)N(C)C[C@@H](CCN1CCC(c2ccccc2[S@+](C)[O-])CC1)c1ccc(Cl)c(Cl)c1` (stereo in doubt; form 1) [listing 1 of 2 here] gave a pKB in [1] of 7.11.

As to `CN(C[C@@H](CCN1CCC(c2ccccc2[S@+](C)[O-])CC1)c1ccc(Cl)c(Cl)c1)C(=O)c1cc(C#N)cc2ccccc12`, the pKB in series [1] was found to be 8.3.

As for `CCc1c(C#N)cc2ccccc2c1C(=O)N(C)C[C@@H](CCN1CCC(c2ccccc2[S@+](C)[O-])CC1)c1ccc(Cl)c(Cl)c1` (stereo in doubt; form 1) [listing 2 of 2 here], the Inhibition in the series with Gerbillinae turned out to be 1.4%. Besides, the Ki amounted to 1.71 nM at Substance-P receptor and 23 nM on Substance-K receptor.
